Source: ChEMBL document CHEMBL5705892, “MK-2206, an allosteric Akt inhibitor, enhances antitumor efficacy by standard chemotherapeutic agents or molecular targeted drugs in vitro and in vivo” (Mol Cancer Ther, 2010)
Active and inactive are the calls of the source. The rule behind the calls is not given here.

Assays:
[1] = test system: NCI-H460; assay: Antiproliferative activity against human NCI-H460 cells assessed as reduction in cell proliferation measured after 72 hrs by celltiter-glo assay; assay type: functional, cell-based; conditions: NCI-H460, 72 h
[2] = test system: HCC1954; assay: Synergistic antiproliferative activity against human HCC1954 cells assessed as combination index at ED50 measured after 72 hrs in presence of lapatinib by celltiter-glo assay; assay type: functional
Outline: (§1)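 Cells grown in RPMI 1640 with 10% heat-inactivated FBS at 37°C, 5% CO₂. Seeded at 2 to 3 × 10³ per well; drugs added 24 h later. […] Viability read as cellular ATP by CellTiter-Glo. CI calculated by Chou–Talalay from median-effect plots at ED50, ED75 and ED90.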

[3] = test system: MDA-MB-468; assay: Synergistic antiproliferative activity against human MDA-MB-468 cells assessed as combination index at ED90 measured after 72 hrs in presence of lapatinib by celltiter-glo assay; assay type: functional
[4] = test system: SK-OV-3; assay: Synergistic antiproliferative activity against human SK-OV-3 cells assessed as combination index at ED90 measured after 72 hrs in presence of lapatinib by celltiter-glo assay; assay type: functional
[5] = molecular target: RAC-alpha serine/threonine-protein kinase (Homo sapiens) (UniProt P31749); assay: Inhibition of AKT in human A-431 cells assessed as reduction in AKT phosphorylation at S473 residue at 5 umol/L measured after 5 hrs by Western blot analysis; assay type: cell-based; conditions: dose 5.0 µmol/L
Sequence of RAC-alpha serine/threonine-protein kinase (Homo sapiens) (P31749 whole entry): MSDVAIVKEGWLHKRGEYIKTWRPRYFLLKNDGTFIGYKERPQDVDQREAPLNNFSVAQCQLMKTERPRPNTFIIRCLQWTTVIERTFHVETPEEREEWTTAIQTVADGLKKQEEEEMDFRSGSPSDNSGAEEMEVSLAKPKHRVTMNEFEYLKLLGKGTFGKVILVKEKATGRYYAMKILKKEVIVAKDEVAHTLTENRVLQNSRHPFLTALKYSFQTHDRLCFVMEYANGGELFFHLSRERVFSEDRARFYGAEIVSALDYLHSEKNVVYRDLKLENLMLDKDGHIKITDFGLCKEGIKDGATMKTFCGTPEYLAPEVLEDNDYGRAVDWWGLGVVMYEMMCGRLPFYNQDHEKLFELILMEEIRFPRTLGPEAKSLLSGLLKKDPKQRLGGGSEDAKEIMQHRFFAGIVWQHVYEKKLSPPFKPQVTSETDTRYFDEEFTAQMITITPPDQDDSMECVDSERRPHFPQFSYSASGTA
Outline: (§2)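 Cells were lysed in Tris-HCl pH 7.5, 150 mM NaCl, 1% Triton X-100 with protease and phosphatase inhibitors. Lysates were run on SDS-PAGE, transferred to nitrocellulose and probed with phospho-specific antibodies.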

[6] = molecular target: RAC-alpha serine/threonine-protein kinase (Homo sapiens) (UniProt P31749); assay: Inhibition of AKT in human A-431 cells assessed as reduction in S6 phosphorylation at S240/S244 residues at 5 umol/L measured after 5 hrs in presence of erlotinib by Western blot analysis; assay type: cell-based; conditions: dose 5.0 µmol/L; outline: as §2
[7] = molecular target: RAC-alpha serine/threonine-protein kinase (Homo sapiens) (UniProt P31749); assay: Inhibition of AKT in human HCC827 cells assessed as reduction in PRAS40 phosphorylation at T246 residue at 5 umol/L measured after 5 hrs in presence of erlotinib by Western blot analysis; assay type: cell-based; conditions: dose 5.0 µmol/L
[8] = molecular target: RAC-alpha serine/threonine-protein kinase (Homo sapiens) (UniProt P31749); assay: Inhibition of AKT in human HCC827 cells assessed as reduction in GSK3alpha/beta phosphorylation at S21/S9 residues at 5 umol/L measured after 5 hrs in presence of erlotinib by Western blot analysis; assay type: cell-based; conditions: dose 5.0 µmol/L
[9] = test system: NCI-H292; assay: Antitumor activity against human NCI-H292 cells xenografted in CD-1 mouse assessed as tumor growth suppression at 120 mg/kg, po administered 3 times per week for 2 weeks and measured twice a week during compound dosing by caliper method; assay type: functional, organism-based
Outline: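 Female CD1-nude mice carried s.c. NCI-H292 cells in Matrigel/PBS and were randomized at 0.2 cm³, n = 5. […] MK-2206 (30% Captisol) was given 2 h later at 120 mg/kg po on days 0, 2, 4, 7, 9, 11, or at 360 mg/kg on days 0 and 7. Control received vehicle. Caliper volume twice weekly.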

[10] = test system: SK-BR-3; assay: Synergistic antiproliferative activity against human SK-BR-3 cells assessed as combination index at ED75 measured after 96 hrs in presence of lapatinib by celltiter-glo assay; assay type: functional
[11] = test system: MDA-MB-468; assay: Synergistic antiproliferative activity against human MDA-MB-468 cells assessed as combination index at ED90 treated 24 hrs prior to lapatinib and measured after 72 hrs by celltiter-glo assay; assay type: functional; conditions: time 96 hrs
[12] = test system: SK-BR-3; assay: Synergistic antiproliferative activity against human SK-BR-3 cells assessed as combination index at ED90 measured after 96 hrs in presence of lapatinib by celltiter-glo assay; assay type: functional
[13] = test system: SK-OV-3; assay: Synergistic antiproliferative activity against human SK-OV-3 cells assessed as combination index at ED90 measured after 96 hrs in presence of lapatinib by celltiter-glo assay; assay type: functional
[14] = Toxicity in human SK-OV-3 cells xenografted CB17/icr SCID mouse at 60 to 120 mg/kg, po administered 3 times per week for 2 weeks starting 2 hrs post lapatinib treatment and measured during compound dosing; assay type: organism-based; conditions: in vivo, 336 h, dose 60-120 mg/kg
Outline: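 SK-OV-3 cells in 50% Matrigel/PBS injected s.c. into flank of female C.B-17/ICR-scid mice; dosing began after 3 wk, randomized at mean tumour 0.13 cm³ (n = 5). Lapatinib 100 mg/kg p.o. in distilled water 5 d/wk for 2 wk; MK-2206 in 30% Captisol p.o. days 0, 2, 4, 7, 9, 11. Body weight and physical signs monitored.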

[15] = test system: MCF7; assay: Synergistic antiproliferative activity against human MCF7 cells assessed as combination index at ED75 measured after 72 hrs in presence of docetaxel by celltiter-glo assay; assay type: functional; outline: as §1
[16] = test system: MDA-MB-468; assay: Synergistic antiproliferative activity against human MDA-MB-468 cells assessed as combination index at ED75 measured after 72 hrs in presence of docetaxel by celltiter-glo assay; assay type: functional; outline: as §1
[17] = test system: ZR-75-1; assay: Synergistic antiproliferative activity against human ZR-75-1 cells assessed as combination index at ED90 measured after 72 hrs in presence of docetaxel by celltiter-glo assay; assay type: functional
[18] = test system: MDA-MB-453; assay: Synergistic antiproliferative activity against human MDA-MB-453 cells assessed as combination index at ED90 measured after 72 hrs in presence of docetaxel by celltiter-glo assay; assay type: functional; outline: as §1
[19] = test system: HCC70; assay: Synergistic antiproliferative activity against human HCC70 cells assessed as combination index at ED90 measured after 72 hrs in presence of docetaxel by celltiter-glo assay; assay type: functional; outline: as §1
[20] = test system: A2780; assay: Synergistic antiproliferative activity against human A2780 cells assessed as combination index at ED75 measured after 72 hrs in presence of doxorubicin by celltiter-glo assay; assay type: functional
Outline: (§3)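 Cells were seeded at 2–3 × 10³ per well in RPMI 1640 with 10% FBS. At 24 h, MK-2206 and the partner drug were added simultaneously at constant concentration ratios spanning each agent's IC₅₀, for 72 h. Growth was read as cellular ATP by CellTiter-Glo. CI was taken from median-effect plots of each agent alone and in combination (Chou–Talalay), at ED₅₀, ED₇₅ and ED₉₀.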

[21] = test system: A2780; assay: Synergistic antiproliferative activity against human A2780 cells assessed as combination index at ED90 measured after 72 hrs in presence of camptothecin by celltiter-glo assay; assay type: functional; outline: as §3
[22] = Toxicity in human NCI-H460 cells xenografted CD1 nude mouse assessed as body weight loss at 120 mg/kg, po administered 3 times per week for 2 weeks measured during compound dosing relative to control; assay type: organism-based; conditions: in vivo, 336 h
[23] = Toxicity in human NCI-H460 cells xenografted CD1 nude mouse assessed as body weight loss at 120 mg/kg, po administered 3 times per week for 2 weeks in presence of carboplatin measured during compound dosing relative to control; assay type: organism-based; conditions: in vivo, 336 h
Outline: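 Female CD1-nude mice with s.c. NCI-H460 tumours (50% Matrigel/50% PBS), randomized at mean 0.2 cm³, n=5/group, dosing from 12 d post-implant. Body weight monitored against vehicle-only controls.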

[24] = test system: NCI-H1703; assay: Synergistic antiproliferative activity against human NCI-H1703 cells assessed as combination index at ED25 to ED90 measured after 72 hrs in presence of carboplatin by celltiter-glo assay; assay type: functional
[25] = test system: NCI-H441; assay: Synergistic antiproliferative activity against human NCI-H441 cells assessed as combination index at ED25 to ED90 measured after 72 hrs in presence of gemcitabine by celltiter-glo assay; assay type: functional

Structure (SMILES): Cl.NC1(c2ccc(-c3nc4ccn5c(=O)[nH]nc5c4cc3-c3ccccc3)cc2)CCC1
- IC50 [1]: 3.4 µM
- CI50 [2]: 0.18
- CI90 [3]: 0.16
- CI90 [4]: 0.25
- inhibition [5]: Active
- inhibition [6]: Active
- inhibition [7]: Active
- inhibition [8]: Active
- Activity [9]: inactive
- CI75 [10]: 0.18
- CI90 [11]: 0.18
- CI90 [12]: 0.18
- CI90 [13]: 0.18
- Activity [14]: Non-Toxic
- CI75 [15]: 0.5
- CI75 [16]: 0.8
- CI90 [17]: 0.4
- CI90 [18]: 0.3
- CI90 [19]: 0.5
- CI75 [20]: 0.43
- CI90 [21]: 0.29
- Activity [22]: 7%
- Activity [23]: 7%
- CI [24]: 0.53
- CI [25]: 0.37
